ChEMBL document CHEMBL1137696, “Preparation and in vitro evaluation of benzylsulfanyl benzoxazole derivatives as potential antituberculosis agents” (2009)
In brackets after ≈: the same amount, converted by molar mass.

How the values were obtained:
Assay type in all cases: functional
[1] = system: Mycobacterium tuberculosis; experiment: Antimycobacterial activity against isoniazid and streptomycin-resistant Mycobacterium tuberculosis 4166/04 after 21 days by micromethod; settings: 4166/04, 504 h
Outline: (§1)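 MIC by micromethod in Šula semisynthetic medium. Compounds added as DMSO solutions at 1000, 500, 250, 125, 62, 32, 16, 8, 4 and 2 µmol/L. Incubated at 37 °C and read at 14 and 21 days. MIC taken as the lowest concentration that inhibited mycobacterial growth, expressed in µmol/L. INH run as standard. Strains from CNCTC.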

[2] = system: Mycobacterium tuberculosis; experiment: Antimycobacterial activity against isoniazid and streptomycin-resistant Mycobacterium tuberculosis 4166/04 after 14 days by micromethod; settings: 4166/04, 336 h; outline: as §1
[3] = system: Mycobacterium tuberculosis; experiment: Antimycobacterial activity against multidrug-resistant Mycobacterium tuberculosis 7357/98 after 21 days by micromethod; settings: 7357/98, 504 h; outline: as §1
[4] = system: Mycobacterium tuberculosis; experiment: Antimycobacterial activity against multidrug-resistant Mycobacterium tuberculosis 4977/03 after 21 days by micromethod; settings: 4977/03, 504 h; outline: as §1
[5] = system: Mycobacterium tuberculosis; experiment: Antimycobacterial activity against multidrug-resistant Mycobacterium tuberculosis 4977/03 after 14 days by micromethod; settings: 4977/03, 336 h; outline: as §1
[6] = system: Mycobacterium tuberculosis; experiment: Antimycobacterial activity against multidrug-resistant Mycobacterium tuberculosis 550/04 after 21 days by micromethod; settings: 550/04, 504 h; outline: as §1
[7] = system: Mycobacterium tuberculosis; experiment: Antimycobacterial activity against multidrug-resistant Mycobacterium tuberculosis 550/04 after 14 days by micromethod; settings: 550/04, 336 h; outline: as §1
[8] = system: Mycobacterium tuberculosis; experiment: Antimycobacterial activity against multidrug-resistant Mycobacterium tuberculosis 7357/98 after 14 days by micromethod; settings: 7357/98, 336 h; outline: as §1

Row | Compound | MIC [1] [µM] | MIC [2] [µM] | MIC [3] [µM] | MIC [4] [µM] | MIC [5] [µM] | MIC [6] [µM] | MIC [7] [µM] | MIC [8] [µM]
1 | NC(=S)c1ccc(CSc2nc3ccccc3o2)cc1 | 16 (≈ 4.81 µg/mL) | 8 (≈ 2.4 µg/mL) | 32 (≈ 9.61 µg/mL) | 32 (≈ 9.61 µg/mL) | 32 (≈ 9.61 µg/mL) | 16 (≈ 4.81 µg/mL) | 8 (≈ 2.4 µg/mL) | 32 (≈ 9.61 µg/mL)
2 | O=[N+]([O-])c1cc(CSc2nc3ccccc3o2)cc([N+](=O)[O-])c1 | 4 (≈ 1.33 µg/mL) | 2 (≈ 0.663 µg/mL) | 4 (≈ 1.33 µg/mL) | 2 (≈ 0.663 µg/mL) | 2 (≈ 0.663 µg/mL) | 4 (≈ 1.33 µg/mL) | 2 (≈ 0.663 µg/mL) | 4 (≈ 1.33 µg/mL)
